Screening results as filed in PubChem BioAssay.
Casp6 inh – blocks human caspase-6 cleavage activity | purified caspase-6, Z-VEID-R110 cleavage fluorescence | 350,000 tested, 0.53% active | AID 686996 | P55212 | inhibition, % at 12.5 µM;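 active = mean inhibition across replicates at least about 35%, with every replicate also reaching that limit, limit read from the data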
Target sequence (P55212 24-179 limits assumed): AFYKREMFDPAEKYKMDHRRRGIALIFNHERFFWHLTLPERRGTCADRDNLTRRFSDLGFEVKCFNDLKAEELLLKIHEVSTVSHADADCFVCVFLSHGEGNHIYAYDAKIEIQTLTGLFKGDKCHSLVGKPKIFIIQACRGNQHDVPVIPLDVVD
Target sequence (P55212 194-293 limits assumed): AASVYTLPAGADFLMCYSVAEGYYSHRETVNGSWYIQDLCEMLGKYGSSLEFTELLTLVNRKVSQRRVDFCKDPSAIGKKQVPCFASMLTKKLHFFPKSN
ASAP1 GAP inh – ASAP1 ArfGAP inhibition. 360,000 tested, 0.19% active. AID 624377. Q9ULH1. ASAP1-stimulated ARF1 GTP hydrolysis, GDP FP detection. inhibition, % at 16.5 µM; in the data active = inhibition above about 25%
Target sequence (Q9ULH1 325-724 limits assumed): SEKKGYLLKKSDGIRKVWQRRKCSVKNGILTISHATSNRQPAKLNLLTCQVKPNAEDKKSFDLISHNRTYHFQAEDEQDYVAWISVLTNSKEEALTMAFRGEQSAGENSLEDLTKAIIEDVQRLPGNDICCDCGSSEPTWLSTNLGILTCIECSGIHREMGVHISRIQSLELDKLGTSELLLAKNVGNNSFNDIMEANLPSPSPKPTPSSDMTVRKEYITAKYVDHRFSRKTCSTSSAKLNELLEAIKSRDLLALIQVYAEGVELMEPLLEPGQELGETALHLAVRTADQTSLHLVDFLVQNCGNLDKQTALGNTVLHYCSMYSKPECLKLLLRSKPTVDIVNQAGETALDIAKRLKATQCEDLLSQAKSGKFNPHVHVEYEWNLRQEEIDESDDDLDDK
TDP2 inh – blocks human TDP2 phosphodiesterase activity. inhibition, % at 12.8 µM. O95551. recombinant TDP2, T5PNP hydrolysis, p-nitrophenol absorbance 415 nm. 370,000 tested, 0.34% active;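 active = inhibition above the mean of all tested compounds plus 3 SD, set per campaign, cut at about 25% in these data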
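Assay system: Recombinant human TDP2 | Quantity: 120 nM TDP2 per well | Incubation: 2 h at 37 °C | Signal: Epi absorbance | Evaluation: Percent inhibition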
ARFGAP1 inhibitor – inhibits rat ARF GTPase activating protein 1. Q62848. Arfgap1-stimulated ARF1 GTP hydrolysis, GDP FP detection. inhibition, % at 16.5 µM. 360,000 tested, 0.26% active;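 active = inhibition above a per-plate limit, mean inhibition of low control wells plus 3 SD, cut at about 25% in these data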
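System: truncated rat Arfgap1 GAP domain / Benchmarks: high control wells lacking Arfgap1, low control full reaction with DMSO / Times: compound-enzyme preincubation 20 min, reaction 120 min, detection 60 min, 25 °C / Repeats: one replicate per compound / Also added: human ARF1(Δ1-17)-GTP substrate / Measured by: Tracer-displacement fluorescence polarization with EDTA stop, 620/688 nm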
LEDGF integ inh – blocks HIV-1 LEDGF/p75-dependent DNA integration; 370,000 tested, 0.64% active; AID 743269; TR-FRET IN-LEDGF/p75 DNA integration, Eu/Cy5; inhibition, % at 3.7 µM;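 active = inhibition above the screen-wide mean plus 3 SD, cut at about 13% in these data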;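 also: signal is the Cy5 over europium emission ratio at 671 and 618 nm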
ARFGAP1 inh conf – confirmation of rat ARFGAP1 inhibitors; inhibition, % at 16.5 µM; shares compounds with ARFGAP1 inhibitor; ARFGAP1-stimulated ARF1 GTP hydrolysis, GDP tracer FP; 890 tested, 30% active;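 active = average inhibition over triplicates above the hit cutoff set in the earlier primary screen, cut at about 25% in these data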
Each line names hits and unclear results; the compound was inactive in the other large screens (follow-up assays come after a bar, where shown). Most compounds without a hit are left out; they make up all but 1.3% or so of the library.

CCOc1cc(/C=C2\SC(=N)N(c3nccs3)C2=O)ccc1OCCN1CCOCC1	ARFGAP1 inhibitor 39 | ARFGAP1 inh conf 43
C[C@@H]1CN([C@@H](C)CO)C(=O)c2cc(NC(=O)C3CC3)ccc2O[C@@H]1CN(C)C	none (no result: ASAP1 GAP inh, TDP2 inh, ARFGAP1 inhibitor, LEDGF integ inh)
CCN1CCN(c2ccc(S(=O)(=O)N3CCOCC3)cc2NC(=O)/C=C/c2ccc(OC)cc2OC)CC1	ARFGAP1 inhibitor 33 | ARFGAP1 inh conf inactive
COc1ccc(S(=O)(=O)N(C)C[C@@H]2OCCCC[C@@H](C)Oc3ccc(NS(=O)(=O)c4c(C)noc4C)cc3C(=O)N([C@H](C)CO)C[C@H]2C)cc1	none (no result: ASAP1 GAP inh, TDP2 inh, ARFGAP1 inhibitor, LEDGF integ inh)
Cc1cc(C)n2c(Nc3ccc4c(c3)OCCO4)c(-c3cc4ccccc4o3)nc2n1	none
Nc1nc(/C=C/c2cccnc2)nc(-c2ccccc2O)n1	ARFGAP1 inhibitor 37 | ARFGAP1 inh conf 25
CC(=O)N1CCC2(CC1)C(C#N)=C(N)Oc1n[nH]c(C(F)(F)F)c12	none (no result: Casp6 inh)
Cc1[nH]c2c(C)cccc2c1CCNC(=O)c1ccc2c(c1[N+](=O)[O-])C(=O)c1ccccc1C2=O	ARFGAP1 inhibitor 26 (no result: Casp6 inh) | ARFGAP1 inh conf inactive
Cc1ccc(Nc2nc(CSc3nnnn3-c3ccccc3)cs2)cc1	ARFGAP1 inhibitor 29.1 (no result: Casp6 inh) | ARFGAP1 inh conf inactive
CCOC(=O)c1ccccc1NS(=O)(=O)c1ccc(OCC)cc1	none (no result: Casp6 inh)
Cc1c(Cl)sn(-c2ccc(Cl)cc2)c1=O	ARFGAP1 inhibitor 30 | ARFGAP1 inh conf inactive
CCCOc1ccc(/C=N/NC(=O)c2ccc(Cn3cc([N+](=O)[O-])cn3)o2)cc1	ARFGAP1 inhibitor 26 (no result: Casp6 inh) | ARFGAP1 inh conf 33
O=C(N(c1ccccc1)c1ccccc1)N(c1ccccc1)c1ccccc1	none
Clc1cccc(CNc2nc(-c3cccnc3)nc3ccccc23)c1	ARFGAP1 inhibitor 31.9 | ARFGAP1 inh conf 26.9
COc1cccc(NC(=O)COc2nc3ccccc3nc2C)c1	none
Clc1cccc(Nc2nc(-c3ccncc3)nc3ccccc23)c1	ARFGAP1 inhibitor 39.3 | ARFGAP1 inh conf 50.1
COc1cc(C(O)c2nc(-c3cc4ccccc4o3)cs2)ccc1F (stereo unspecified)	ARFGAP1 inhibitor 28.4 | ARFGAP1 inh conf inactive
Cc1ccc(S(=O)(=O)N2CCN(C(=O)COC(=O)C3CC3C)CC2)c(C)c1 (stereo unspecified)	none
Cc1cc(C2(c3ccc(O)c(C)c3)OC(=O)c3ccccc32)ccc1O	none
Clc1ccccc1Nc1nc(-c2ccncc2)nc2ccccc12	none
O=[N+]([O-])C1=CC=C2C(=NC3(CCCCC3)N2O)C1=NC1CCCCC1	none
CC(C)c1ccc(S(=O)(=O)N2CCN(C(=O)c3cccc(S(=O)(=O)N4CCOCC4)c3)CC2)cc1	none
CCSC1=NSC2=NC(=O)/C(=C\c3coc4ccccc4c3=O)C(=N)N12	none (no result: Casp6 inh)
CC(C)NC(=O)N(C)C[C@@H]1Oc2ccc(NS(=O)(=O)c3ccc(F)cc3)cc2C(=O)N([C@H](C)CO)C[C@@H]1C	none (no result: ASAP1 GAP inh, TDP2 inh, ARFGAP1 inhibitor, LEDGF integ inh)
CCC(C)C(=O)Nc1nc(C)c(-c2csc(Nc3cc(Cl)ccc3OC)n2)s1 (stereo unspecified)	ARFGAP1 inhibitor 31 | ARFGAP1 inh conf inactive
CC(C)N(Cc1nc(-c2ccc(Cl)cc2)no1)Cc1nccn1C	ARFGAP1 inhibitor 24.7 | ARFGAP1 inh conf inactive
O=C(NCCN1CCCCC1)c1c(O)c2ccccc2[nH]c1=O	none (no result: Casp6 inh)
COc1ccc(S(=O)(=O)Nc2cccc3c2O[C@@H](CN(C)C(=O)Nc2ccc(C(F)(F)F)cc2)[C@@H](C)CN([C@@H](C)CO)C3=O)cc1	none (no result: ASAP1 GAP inh, TDP2 inh, ARFGAP1 inhibitor, LEDGF integ inh)
Cc1nn(Cc2ccc(C(=O)Nc3ccc(C(=O)OC(C)C)cc3)o2)c(C)c1Cl	ARFGAP1 inhibitor 26 (no result: Casp6 inh) | ARFGAP1 inh conf 27
CCCn1c(N)c(C(=O)CSc2nc3ncc(Cl)cc3[nH]2)c(=O)n(C)c1=O	none
CCN1CCN(c2ccc(S(=O)(=O)N3CCOCC3)cc2NC(=O)/C=C/c2ccc([N+](=O)[O-])cc2)CC1	ARFGAP1 inhibitor 37 | ARFGAP1 inh conf 37
Cc1nc(-c2ccc(F)cc2)c(CC(=O)N(C)CC(=O)Nc2ccc(Br)cc2C)s1	none
O=C1c2ccccc2C(Nc2ccc3c(c2)OCCO3)N1c1ccc(Cl)cn1 (stereo unspecified)	ARFGAP1 inhibitor 25 | ARFGAP1 inh conf inactive
CC(C)NC(=O)N1[C@H](C#N)[C@@H](c2ccc(C#CC3CCCC3)cc2)[C@H]1CO	none (no result: ASAP1 GAP inh, TDP2 inh, ARFGAP1 inhibitor, LEDGF integ inh)
Cc1cc(-c2cc(NC=O)c3ncc(-c4cccc(C(=O)NCCN(C)C)c4)n3c2)cc(C)c1O	ARFGAP1 inhibitor 27.4 | ARFGAP1 inh conf 58.3
CC(C)Cn1c(N)c(C(=O)CSc2nc3ncc(Cl)cc3[nH]2)c(=O)n(C)c1=O	ARFGAP1 inhibitor 25 | ARFGAP1 inh conf inactive
O=C(NCC(c1cccs1)N1CCOCC1)c1ccccc1NS(=O)(=O)c1cccc([N+](=O)[O-])c1 (stereo unspecified)	none
COc1ccc(OC)c(NC(=O)C2(C)CCN2Cc2ccccc2Cl)c1 (stereo unspecified)	ARFGAP1 inhibitor 25 | ARFGAP1 inh conf inactive
Nc1[nH]c(C(=O)c2ccccc2)c(-c2ccccc2C(F)(F)F)c1C(=O)NCCc1c[nH]c2ccccc12	ARFGAP1 inhibitor 25 | ARFGAP1 inh conf inactive
COc1ccc(-c2ccc(/C=N/N3C(=O)C4C5C=CC(C6CC56)C4C3=O)o2)c([N+](=O)[O-])c1 (stereo unspecified)	none (no result: Casp6 inh)
Cc1ccc(Cn2c(N3CCNCC3)nc3c2c(=O)[nH]c(=O)n3C)cc1	none
COc1c(O)c(O)c2oc(-c3ccccc3)cc(=O)c2c1OC	none
Cc1ccc(/C=N/NC(=O)c2ccc(Cn3cc([N+](=O)[O-])cn3)o2)cc1	none (no result: Casp6 inh)
N#CC1C(=O)NC(=O)C(C#N)C12CCCC2 (stereo unspecified)	none
COc1ccc(/C=C2\Oc3cc(OCC(=O)N4CCC[C@H]4C(=O)O)ccc3C2=O)c(OC)c1OC	ARFGAP1 inhibitor 26.1 | ARFGAP1 inh conf inactive
COc1ccc(S(=O)(=O)Nc2c(C)n(C)n(-c3ccccc3)c2=O)c(Cl)c1Cl	none
O=c1[nH]c(/C=C2\C=Nc3ccccc32)c(O)n1Cc1ccccc1F	ARFGAP1 inhibitor 25.0 | ARFGAP1 inh conf inactive
CCn1c(=N)n(CC(=O)C23CC4CC(CC(C4)C2)C3)c2ccccc21	none (no result: Casp6 inh)
Cc1nc(S/C(=C\c2ccc(OCc3ccccc3Cl)cc2)C(=O)O)n[nH]1	none (no result: Casp6 inh)
CC1(C)c2ccccc2-c2nc3ccccc3cc2C1N1CCOCC1 (stereo unspecified)	none
Cc1ccc(S(=O)(=O)N2CCN(C(=O)N(c3ccccc3)c3ccccc3)CC2)cc1	none (no result: Casp6 inh)
O=C(NCCc1nc2ccccc2[nH]1)c1cccc(Br)c1	ARFGAP1 inhibitor 25 | ARFGAP1 inh conf inactive
O=C(O)c1ccc(Cn2cnc3scc(-c4ccccc4)c3c2=O)cc1	ARFGAP1 inhibitor 25.1 | ARFGAP1 inh conf inactive
COc1ccc(C(C#N)N2CCC(c3ccccc3)=N2)cc1OC (stereo unspecified)	none
